How the values were obtained:
[1] = Lipophilicity, logD of compound; type: physicochemical; settings: octanol/water
[2] = Metabolic stability in rat hepatocytes assessed as intrinsic clearance measured per million cells; type: ADME, cell-based, Hepatocyte; settings: read-out: CLH
[3] = Drug level in mouse plasma at 40 mg/kg, po administered as single dose measured after 1 hr; type: ADME, organism-based
Method in brief: (§1)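 Plasma was taken from Colo205 tumour-bearing female nude mice sacrificed 1 or 8 h after a single 40 mg/kg oral dose. Drug concentrations were measured in µM.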

[4] = Drug level in mouse plasma at 40 mg/kg, po administered as single dose measured after 8 hrs; type: ADME, organism-based; method in brief: as §1
[5] = Half life in dog; type: ADME, Canis lupus familiaris; settings: in vivo
[6] = Clearance in guinea pig; type: ADME, Cavia porcellus; settings: in vivo
[7] = Metabolic stability in dog hepatocytes assessed as intrinsic clearance measured per million cells; type: ADME, cell-based, Canis lupus familiaris, Hepatocyte; settings: read-out: CLH
[8] = Half life in mouse; type: ADME, organism-based; settings: in vivo
[9] = Volume of distribution at steady state in rat; type: ADME; settings: in vivo, read-out: Vdss
[10] = Oral bioavailability in rat; type: ADME, organism-based; settings: in vivo
[11] = Clearance in dog; type: ADME, Canis lupus familiaris; settings: in vivo
[12] = Metabolic stability in mouse hepatocytes assessed as intrinsic clearance measured per million cells; type: ADME, cell-based, Hepatocyte; settings: read-out: CLH
[13] = Half life in guinea pig; type: ADME, Cavia porcellus; settings: in vivo
[14] = Clearance in mouse; type: ADME, organism-based; settings: in vivo
[15] = Oral bioavailability in dog; type: ADME, organism-based, Canis lupus familiaris; settings: in vivo
[16] = Clearance in rat; type: ADME; settings: in vivo
[17] = Metabolic stability in human hepatocytes assessed as intrinsic clearance measured per million cells; type: ADME, cell-based, Hepatocyte; settings: read-out: CLH
MDR1 = experiment: Apparent permeability in LLC-PK1 cells expressing MDR1; type: ADME, cell-based, Sus scrofa; settings: pig
Method in brief: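 The cells were MDR1-LLC PK1, a line engineered to express the P-gp efflux pump. Permeability was taken as apical-to-basolateral Papp (10⁻⁶ cm/s), and the efflux ratio was also derived.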

[18] = Half life in rat; type: ADME; settings: in vivo
[19] = Volume of distribution at steady state in guinea pig; type: ADME, Cavia porcellus; settings: in vivo, read-out: Vdss
[20] = Oral bioavailability in mouse; type: ADME, organism-based; settings: in vivo
[21] = Volume of distribution at steady state in dog; type: ADME, Canis lupus familiaris; settings: in vivo, read-out: Vdss
[22] = Volume of distribution at steady state in mouse; type: ADME, organism-based; settings: in vivo, read-out: Vdss
[23] = Metabolic stability in rat liver microsomes assessed as intrinsic clearance; type: ADME, Microsome; settings: read-out: CLH
[24] = Metabolic stability in human liver microsomes assessed as intrinsic clearance; type: ADME, Microsome; settings: read-out: CLH

Compound	logD [1]	concentration at 1 h [3]	concentration at 8 h [4]	microsomal CLint [23]	microsomal CLint [24]	other results
Cc1cc(Cl)c(-c2nccn2C)cc1NC(=O)c1ccc(OCc2ccccn2)cc1	3.2	–	–	–	–	–
Cc1cc(F)c(-c2ncc[nH]2)cc1NC(=O)c1ccc(OCc2ccccn2)cc1	3	58 µM	20000 nM	–	–	hepatocyte CLint [2]: 14 µL/min/1e6 cells
Cc1cc(C)c(-c2ncc[nH]2)cc1NC(=O)c1ccc(OCc2ccccn2)cc1	3.1	22.3 µM	1900 nM	–	–	half-life [5]: 198 min; clearance [6]: 18 mL/min/kg; hepatocyte CLint [7]: 1.4 µL/min/1e6 cells; half-life [8]: 42 min; Vd [9]: 1.2 L/kg; bioavailability [10]: 100%; clearance [11]: 4 mL/min/kg; hepatocyte CLint [12]: 6.6 µL/min/1e6 cells; half-life [13]: 90 min; hepatocyte CLint [2]: 18 µL/min/1e6 cells; clearance [14]: 31 mL/min/kg; bioavailability [15]: 100%; clearance [16]: 24 mL/min/kg; hepatocyte CLint [17]: 9 µL/min/1e6 cells; Papp (MDR1): 7.5 ×10⁻⁶ cm/s; half-life [18]: 66 min; Vd [19]: 1.8 L/kg; bioavailability [20]: 75%; Vd [21]: 0.9 L/kg; Vd [22]: 1.6 L/kg
Cc1cc(C)c(-c2c(C)nn(C)c2C)cc1NC(=O)c1ccc(OCc2ccccn2)cc1	> 3	–	–	271 µL/min/mg	122 µL/min/mg	–
Cc1ccc(-c2[nH]cnc2C)cc1NC(=O)c1ccc(OCc2ccccn2)cc1	2.9	–	–	–	–	–
Cc1nc(-c2ccc(C)c(NC(=O)c3ccc(OCc4ccccn4)cc3)c2)c[nH]1	3	–	–	–	–	–
Cc1ccc(-c2cn(C)c(C)n2)cc1NC(=O)c1ccc(OCc2ccccn2)cc1	2.7	–	–	–	–	–
Cc1cc(C)c(-c2cccnc2)cc1NC(=O)c1ccc(OCc2ccccn2)cc1	> 3	–	–	78 µL/min/mg	62 µL/min/mg	–
Cc1ccc(-c2cnc(C)n2C)cc1NC(=O)c1ccc(OCc2ccccn2)cc1	2.8	1.8 µM	80 nM	–	–	–
Cc1ccc(-c2cn(C)cn2)cc1NC(=O)c1ccc(OCc2ccccn2)cc1	2.5	63 µM	16000 nM	–	–	–
Cc1cc(Cl)c(-c2ncc[nH]2)cc1NC(=O)c1ccc(OCc2ccccn2)cc1	> 3	–	–	–	–	–
Cc1ccc(-c2c[nH]cn2)cc1NC(=O)c1ccc(OCc2ccccn2)cc1	2.8	–	–	–	–	–
Cc1ccc(-c2ncc[nH]2)c(C)c1NC(=O)c1ccc(OCc2ccccn2)cc1	2.8	3.3 µM	140 nM	–	–	–
Cc1cc(C)c(-c2cn(C)cn2)cc1NC(=O)c1ccc(OCc2ccccn2)cc1	3	94 µM	16000 nM	–	–	half-life [5]: 84 min; clearance [6]: 1.6 mL/min/kg; hepatocyte CLint [7]: 10 µL/min/1e6 cells; half-life [8]: 48 min; Vd [9]: 0.2 L/kg; bioavailability [10]: 90%; clearance [11]: 4.7 mL/min/kg; hepatocyte CLint [12]: < 1 µL/min/1e6 cells; half-life [13]: 252 min; hepatocyte CLint [2]: 19 µL/min/1e6 cells; clearance [14]: 6.1 mL/min/kg; bioavailability [15]: 32%; clearance [16]: 1.7 mL/min/kg; hepatocyte CLint [17]: 6 µL/min/1e6 cells; Papp (MDR1): 16.5 ×10⁻⁶ cm/s; half-life [18]: 144 min; Vd [19]: 0.5 L/kg; bioavailability [20]: 70%; Vd [21]: 0.5 L/kg; Vd [22]: 0.4 L/kg
Cc1cc(C)c(-c2ccccn2)cc1NC(=O)c1ccc(OCc2ccccn2)cc1	> 3	–	–	296 µL/min/mg	209 µL/min/mg	–
Cc1cc(Cl)c(-c2cn(C)c(C)n2)cc1NC(=O)c1ccc(OCc2ccccn2)cc1	3.3	–	–	–	–	–
Cc1cc(C)c(-c2ccc(N)nn2)cc1NC(=O)c1ccc(OCc2ccccn2)cc1	2.6	33 µM	2700 nM	8 µL/min/mg	< 4 µL/min/mg	–
Cc1ccc(-c2nccn2C)cc1NC(=O)c1ccc(OCc2ccccn2)cc1	2.8	–	–	–	–	–
Cc1cc(C)c(-c2c[nH]nc2C)cc1NC(=O)c1ccc(OCc2ccccn2)cc1	> 3	5.5 µM	230 nM	55 µL/min/mg	20 µL/min/mg	–
Cc1cc(Cl)c(-c2cn(C)cn2)cc1NC(=O)c1ccc(OCc2ccccn2)cc1	3.1	–	–	–	–	–
Cc1cc(C)c(-c2cccc(N)n2)cc1NC(=O)c1ccc(OCc2ccccn2)cc1	> 3	–	–	155 µL/min/mg	88 µL/min/mg	–
Cc1csc(-c2cc(NC(=O)c3ccc(OCc4ccccn4)cc3)c(C)cc2C)n1	> 3	–	–	147 µL/min/mg	513 µL/min/mg	–
Cc1cc(C)c(-c2cnc(C)n2C)cc1NC(=O)c1ccc(OCc2ccccn2)cc1	2.8	2.9 µM	280 nM	–	–	hepatocyte CLint [2]: 32 µL/min/1e6 cells; hepatocyte CLint [17]: 12 µL/min/1e6 cells
Cc1cc(C)c(-c2nc3ccccc3[nH]2)cc1NC(=O)c1ccc(OCc2ccccn2)cc1	> 3.5	–	–	21 µL/min/mg	30 µL/min/mg	–
CS(=O)(=O)c1ccc(C(=O)Nc2ccc(Cl)c(-c3ccccn3)c2)c(Cl)c1 [VISMODEGIB]	2.8	10.3 µM	18800 nM	–	–	half-life [8]: 60 min; bioavailability [10]: 49%; hepatocyte CLint [2]: 16 µL/min/1e6 cells; clearance [14]: 5.6 mL/min/kg; clearance [16]: 2 mL/min/kg; hepatocyte CLint [17]: < 1 µL/min/1e6 cells; half-life [18]: 114 min; bioavailability [20]: 33%
Cc1ccc(-c2ncc[nH]2)cc1NC(=O)c1ccc(OCc2ccccn2)cc1	3	–	7500 nM	–	–	–
Cc1cc(C)c(-c2ccc(N)cn2)cc1NC(=O)c1ccc(OCc2ccccn2)cc1	3.2	–	–	32 µL/min/mg	9 µL/min/mg	–

Reference: ChEMBL document CHEMBL4610013, “Heteroarylamide smoothened inhibitors: Discovery of N-[2,4-dimethyl-5-(1-methylimidazol-4-yl)phenyl]-4-(2-pyridylmethoxy)benzamide (AZD8542) and N-[5-(1H-imidazol-2-yl)-2,4-dimethyl-phenyl]-4-(2- pyridylmethoxy)benzamide (AZD7254)” (Bioorg Med Chem, 2020)
